Columns and labels:
Rattus norvegicus [1] = assay: In vivo inhibition of polyol accumulation in the sciatic nerve of galactosemic rats, activity is measured as polyol contents; format: functional, organism-based
Summary of the method: (§1)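 Male Wistar rats (SIC, 4 weeks old), three per group, had free access to water and a 20% galactose diet containing the compound for 6 days. Galactose-only and standard-diet groups served as controls. Rats were bled under ether anesthesia on day 7. Sciatic nerve polyol was measured by a modified Dvornik assay. % inhibition = (galactose control − treated)/(galactose control − normal) × 100. Student's t-test was used.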

Rattus norvegicus [2] = assay: In vivo inhibition of polyol accumulation in the sciatic nerve of galactosemic rats, activity is expressed as percent inhibition of poloyl accumulation.; format: functional; design: concentration or dose not given beside the values; summary of the method: as §1

Structure (SMILES) | polyol content (Rattus norvegicus [1]) | Inhibition (Rattus norvegicus [2])
CN1C(=O)Nc2ccccc2[C@@]12NC(=O)NC2=O | 8.4 µmol/g | 39%
CN1C(=O)Nc2ccc(F)cc2C12NC(=O)NC2=O (stereo not given) | 6.7 µmol/g | 58.7%
CN1C(=O)Nc2cc([N+](=O)[O-])ccc2C12NC(=O)NC2=O (stereo not given) | 10.3 µmol/g | 11.5%
CN1C(=O)Nc2cc(N3CCOCC3)c([N+](=O)[O-])cc2C12NC(=O)NC2=O (stereo not given) | 10.4 µmol/g | 10.3%
Cc1ccc2c(c1)NC(=O)N(C)C21NC(=O)NC1=O (stereo not given) | 8.4 µmol/g | 37.5%
Cc1ccc2c(c1)C1(NC(=O)NC1=O)N(C)C(=O)N2 (stereo not given) | 9 µmol/g | 30.9%
CN1C(=O)Nc2ccc(F)cc2[C@@]12NC(=O)NC2=O | 6.6 µmol/g | 61%
CC(C)CN1C(=O)N(C)C2(NC(=O)NC2=O)c2ccccc21 (stereo not given) | 8.1 µmol/g | 27.7%
COc1ccc2c(c1)C1(NC(=O)NC1=O)N(C)C(=O)N2 (stereo not given) | 10.4 µmol/g | 13.6%
CN1C(=O)Nc2cc(Cl)c([N+](=O)[O-])cc2C12NC(=O)NC2=O (stereo not given) | 10.6 µmol/g | 7.7%
O=C1NC(=O)C2(N1)NC(=O)Nc1ccccc12 (stereo not given) | 10.7 µmol/g | 15.1%
CN1C(=O)Nc2cc3c(cc2C12NC(=O)NC2=O)OCO3 (stereo not given) | 9.2 µmol/g | 28.4%
CN1C(=O)Nc2cc(Cl)c(Cl)cc2C12NC(=O)NC2=O (stereo not given) | 7.5 µmol/g | 52.9%
CN1C(=O)Nc2ccc(F)cc2[C@]12NC(=O)NC2=O | 12.1 µmol/g | 15.5%
CN1C(=O)Nc2c(N)cc(Cl)cc2C12NC(=O)NC2=O (stereo not given) | 7 µmol/g | 44.6%
COc1ccc2c(c1)NC(=O)N(C)C21NC(=O)NC1=O (stereo not given) | 9.8 µmol/g | 21%
CN1C(=O)Nc2ccc(OC(=O)/C=C/c3ccccc3)cc2C12NC(=O)NC2=O (stereo not given) | 10.4 µmol/g | 29.3%
CN1C(=O)Nc2ccc(Cl)cc2[C@]12NC(=O)NC2=O | 10.7 µmol/g | 26.3%
CN1C(=O)Nc2c(F)cccc2C12NC(=O)NC2=O (stereo not given) | 9.5 µmol/g | 29.9%
CN1C(=O)Nc2ccccc2C12NC(=O)NC2=O (stereo not given) | 8.8 µmol/g | 32.5%
